ADAM10 inh: human ADAM10 inhibitors, primary screen, biochemical, QFRET, HTS; recombinant ADAM10, EDANS/DABCYL FRET peptide cleavage, 3 h; inhibition, % at 7 µM; 370,000 tested, 0.62% active;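 active means inhibition above a per-campaign cutoff equal to the mean of compounds falling between control-based bounds plus 3 SD, cut at about 20% in these data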;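 further: 0% = DMSO wells while the 100% control is not disclosed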
ADAM17 inh: ADAM17 inhibitors, primary screen, biochemical, QFRET; Disintegrin and metalloproteinase domain-containing protein 17 (Homo sapiens), P78536; recombinant ADAM17, EDANS/DABCYL FRET peptide cleavage; inhibition, % at 6.95 µM; 370,000 tested, 0.83% active;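 active means inhibition above the mean of compounds lying between control limits plus 3 SD, set per campaign, cut at about 8.5% in these data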;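 further: 0% = DMSO-only wells as the low control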
Target sequence (P78536 215-824 limits assumed): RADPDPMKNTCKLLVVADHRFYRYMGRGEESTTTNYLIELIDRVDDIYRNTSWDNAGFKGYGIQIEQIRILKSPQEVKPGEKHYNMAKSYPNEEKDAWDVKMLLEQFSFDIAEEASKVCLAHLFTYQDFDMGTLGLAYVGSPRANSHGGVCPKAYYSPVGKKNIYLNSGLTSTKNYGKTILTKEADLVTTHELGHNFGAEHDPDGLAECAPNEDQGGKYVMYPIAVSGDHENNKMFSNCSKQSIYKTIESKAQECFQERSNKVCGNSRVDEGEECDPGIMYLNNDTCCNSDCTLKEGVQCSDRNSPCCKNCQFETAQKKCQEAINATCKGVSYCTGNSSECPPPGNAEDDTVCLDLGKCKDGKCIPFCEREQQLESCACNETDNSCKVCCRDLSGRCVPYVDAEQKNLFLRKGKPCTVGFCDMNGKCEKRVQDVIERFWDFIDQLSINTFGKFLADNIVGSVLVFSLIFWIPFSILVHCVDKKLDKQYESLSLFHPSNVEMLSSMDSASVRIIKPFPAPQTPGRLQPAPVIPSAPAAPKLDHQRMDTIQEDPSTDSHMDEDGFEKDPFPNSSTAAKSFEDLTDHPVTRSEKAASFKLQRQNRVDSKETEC
Arr AP2 block: inhibitors of beta-arrestin/AP2 binding, primary screen, biochemical, GPCR trafficking, flow cytometry. beta-arrestin 1 C-terminal peptide binding to AP2 beta2-adaptin appendage (human). inhibition, % at 10 µM. FITC-arrestin peptide / GST-AP2 beads; AP2 beta2 appendage carries R879A mutation. 340,000 tested, 0.31% active;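 active means inhibition above a set limit, near 3 SD of compounds lacking own fluorescence, cut at about 54% in these data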;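 further: plate controls were DMSO wells for no effect and 5 µM unlabelled arrestin peptide for full effect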
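Test system: GST-tagged AP2 beta2-adaptin appendage (R879A) on 4 µm glutathione beads; also added: fluorescein-tagged arrestin peptide at 50 nM final; timing: 12 min plus 1 h, RT; signal: flow cytometry, FL1 (488/535 nm); read-out: percent drop in bead-associated FITC signal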
CaV13 FRET inh: Disruptors of the CACNA1D IQ motif to Ca2+-dependent inactivation inhibitor domain association, primary screening, Förster resonance energy transfer in intact living …. AID 743397. HEK cells, CFP/YFP FRET ICDI-IQ, plate reader, 10 min; percent FRET-ratio fall versus neutral wells. inhibition, % at 12.3 µM. 340,000 tested, 0.098% active;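 active means mean replicate inhibition of at least 30% and at least 1% of replicates passing that level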;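 further: 0% = median of the neutral control wells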
FAS-TE inh: FAS thioesterase domain inhibitors, primary screen, biochemical, fluorescence intensity, uHTS. recombinant FAS-TE, OMFH fluorogenic substrate, fluorescence endpoint. 360,000 tested, 0.67% active. inhibition, % at 15 µM. Fatty acid synthase (Homo sapiens), P49327;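 active means compounds whose normalised, plate-corrected inhibition of enzyme fluorescence in the single-dose primary screen is 50% or more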;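 further: 0% = DMSO with enzyme and 100% = substrate without enzyme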
CendR NRP1 mod: modulators of CendR peptide binding to NRP-1, primary screen, biochemical, fluorescence polarization, uHTS; FAM-RPARPAR peptide binding to NRP-1; Neuropilin-1 (Homo sapiens), O14786; inhibition, % at 25 µM; AID 602438, 2012; 360,000 tested, 0.85% active;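 active means inhibition or corrected inhibition above about 18%, plus a signal ratio from 0.5 to 1.5, limit read from the data, passing the limit was not always enough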
ADAM10 ctr: ADAM10 inhibitors, counter-screen for ADAM17 exosite inhibitor project, biochemical, FRET, human ADAM10. inhibition, % at 6.95 µM. 2,900 tested, 47% active. shares compounds with ADAM17 inh. recombinant ADAM10, EDANS/DABCYL FRET peptide cleavage, 3 h;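 active means mean inhibition over the triplicate runs exceeds the activity threshold set in the earlier primary screen, cut at about 20% in these data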;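 further: 0% = DMSO wells and 100% = marimastat wells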
ADAM17 confirm: ADAM17 inhibitors, hit retest, confirmation, biochemical, QFRET peptide cleavage | recombinant ADAM17, EDANS/DABCYL QFRET peptide cleavage | 2,900 tested, 65% active | inhibition, % at 6.95 µM | shares compounds with ADAM17 inh;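 active means mean inhibition across replicates above the hit cutoff set in the primary screen, cut at about 8.5% in these data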;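 further: 0% = DMSO wells and 100% = marimastat wells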
The depositor's hits bear a star; · = no result shown. Only some compounds are listed: those with a hit (about 2.9% of all), similar ones and a draw of the others.

SMILES | ADAM10 inh | ADAM17 inh | Arr AP2 block | CaV13 FRET inh | FAS-TE inh | CendR NRP1 mod | ADAM10 ctr | ADAM17 confirm
CC(C)=CCc1c2c(c3occ(-c4ccc(O)c(O)c4)c(=O)c3c1O)C=CC(C)(C)O2 | 6.9 | 11.2* | 18.2 | · | -4.9 | 0.3 | 13.0 | 7.6
O=C(NCC(=O)N1CCN(c2ccc([N+](=O)[O-])cc2)CC1)c1ccco1 | 1.3 | 2.1 | -5.7 | -6.0 | -2.9 | -10.5 | · | ·
CN1CCN(C(c2ccccn2)c2cc(Cl)c3cccnc3c2O)CC1 (centres undefined) | 2.2 | 17.8* | 9.9 | -4.7 | -6.7 | -8.6 | 42.9* | 45.4*
C[C@@]12C(=O)Nc3cc(Cl)ccc3C(=O)N1[C@H]1c3cc(Cl)ccc3OC[C@@H]1[C@@H]2c1ccccc1 | 9.0 | 6.0 | 10.3 | -4.8 | 39.9 | -7.7 | · | ·
COc1ccc(N2CCN(CCNS(=O)(=O)c3ccc(F)cc3)CC2)cc1 | -4.0 | 0.4 | · | · | · | · | · | ·
O=C1CC[C@@H](C(=O)N2CSC[C@@H]2C(=O)Nc2cccc(C(F)(F)F)c2)N1 | -3.2 | -1.1 | · | -14.4 | -8.0 | 5.9 | · | ·
Cc1ccccc1OCc1nc(-c2ccc(NC(=O)c3cccs3)cc2)no1 | 5.0 | 11.9* | 7.3 | -5.0 | 21.8 | -0.1 | -63.3 | -12.3
COc1ccc(-c2csc(C(C)(O)c3cccc(OC)c3)n2)cc1 (centres undefined) | 1.5 | -0.2 | · | -6.2 | 13.4 | -8.7 | · | ·
COC1=CC(=O)OC(c2cccc([N+](=O)[O-])c2)C1 (centres undefined) | -10.0 | -5.1 | · | -14.9 | · | 14.4 | · | ·
CCOC(=O)C1=C(c2ccccc2)NC(=S)NC1c1cc([N+](=O)[O-])ccc1OC (centres undefined) | 11.9 | 9.2* | -2.9 | -2.3 | 38.2 | -1.9 | 10.1 | 6.0
Oc1ccccc1-c1nc(NCC2CCCO2)c2ccccc2n1 (centres undefined) | 4.8 | 8.1 | -3.6 | -9.0 | 24.0 | -17.4 | · | ·
Cc1cc(C(=O)COC(=O)CNC(=O)c2ccc(Cl)c(Cl)c2)c(C)n1Cc1ccco1 | 0.0 | -0.7 | -13.2 | -9.2 | 20.7 | -2.1 | · | ·
COCCN(C(=O)C1CCC1)c1c(N)n(CC(C)C)c(=O)[nH]c1=O | -6.4 | -2.6 | -0.7 | -2.3 | -4.2 | 17.2 | · | ·
Nc1nc(C(c2ccccc2)c2ccccc2)cs1 | 19.7 | 8.7* | 13.9 | -2.6 | 0.2 | -0.7 | 6.5 | 3.8
S=C(NNC(=S)Nc1ccccc1)Nc1ccccc1 | 5.8 | 2.8 | 12.1 | -18.2 | -5.7 | -7.2 | · | ·
CC(C)(C)OC(=O)N1CCC(NC(=O)c2[nH]cnc2C(=O)Nc2ccc(Cl)cc2)CC1 | 2.3 | 3.5 | 6.9 | -3.7 | 7.8 | 1.5 | · | ·
Cc1cc(Br)c2nc(-c3cccc(Br)c3)c(Cc3cccc(Cl)c3)n2c1 | -15.0 | -3.2 | · | -10.4 | · | · | · | ·
Cc1cc(N/C(=N/S(=O)(=O)c2ccc(F)cc2)c2ccccc2)n(-c2ccccc2)n1 | 8.6 | 2.8 | -7.8 | -6.2 | 21.2 | 10.5 | · | ·
CC(=O)Nc1ccc(OCC(=O)c2ccc(C)cc2C)cc1 | 8.4 | 9.6* | 0.8 | -5.2 | -5.5 | 5.5 | 8.8 | 4.4
COc1ccc(S(=O)(=O)N(C)C[C@H]2Oc3c(NC(=O)Nc4ccccc4)cccc3C(=O)N([C@H](C)CO)C[C@@H]2C)cc1 | 8.8 | -0.5 | 1.3 | -5.7 | 13.2 | 17.2 | · | ·
Nc1[nH]c(C(=O)c2ccccc2)c(-c2ccccc2C(F)(F)F)c1C(=O)NCCc1c[nH]c2ccccc12 | 7.1 | 9.4* | · | -9.1 | 8.6 | -34.2 | 7.0 | 5.3
CN(C(=O)CSc1ncnc2c(-c3cccs3)nsc12)C1CCCCC1 | -17.3 | -10.7 | · | -3.6 | · | · | · | ·
CCC1CCCCN1S(=O)(=O)c1ccc(NC(=O)c2ccncc2)cc1 (centres undefined) | 7.0 | -3.6 | 6.9 | · | 3.2 | -11.8 | · | ·
CCCc1cc(C(=O)N2CCN(c3ccc(C(F)(F)F)cn3)CC2)sc1C | 15.8 | 12.4* | 8.2 | -2.8 | 28.0 | 12.8 | 21.1* | 13.6*
Cc1nc(N2CCN(C)CC2)c2c(C)c(C(=O)Nc3ccc(C)c(F)c3)sc2n1 | 13.2 | 8.8* | -3.0 | -7.7 | 3.0 | 1.3 | 7.2 | 8.8*
SMILES | ADAM10 inh | ADAM17 inh | Arr AP2 block | CaV13 FRET inh | FAS-TE inh | CendR NRP1 mod | ADAM10 ctr | ADAM17 confirm
COc1ccccc1NC(=O)Cn1nc(-c2ccc(Cl)cc2)c2ccccc2c1=O | 14.0 | 8.7* | -0.6 | · | 10.7 | 8.8 | 14.0 | 14.3*
CSCCC(NC(=O)c1cccc(S(=O)(=O)N2CCOCC2)c1)c1nc2ccccc2[nH]1 (centres undefined) | 2.5 | 10.3* | 35.2 | -2.2 | -4.8 | 0.7 | 13.6 | 6.9
COC(=O)C1=C(C)N(Cc2cccc(C(F)(F)F)c2)C(=NCc2ccc(C(F)(F)F)cc2)NC1c1ccc(F)cc1 (centres undefined) | 3.7 | 9.5* | · | -3.7 | · | · | 21.5* | 11.8*
CC1(C(=O)Nc2ccc3ccccc3c2)CCC(=O)N1CCOc1ccccc1 (centres undefined) | -13.5 | 0.5 | · | -9.2 | 6.5 | 2.4 | · | ·
CCOC(=O)c1ncn2c1[C@@H]1CCNC1C(=O)c1cc(OC)ccc1-2 (some centres undefined) | -3.3 | -2.0 | -4.8 | -5.9 | -1.1 | -1.3 | · | ·
Cc1ccccc1Nc1nc(N)nc(CSc2ccc(F)cc2)n1 | -8.4 | -3.6 | -3.4 | -5.8 | 7.5 | -9.4 | · | ·
COC(=O)c1cc2c(c3c4cc(OC)ccc4n(S(=O)(=O)c4ccccc4)c13)C(=O)N(C)C2 | -2.8 | 0.4 | · | -4.2 | · | · | · | ·
COc1ccc(C2C(C(=O)Nc3c(C)cccc3C)CCC(=O)N2c2ccc(OC)cc2)cc1 (centres undefined) | -9.6 | -1.4 | · | · | · | · | · | ·
CCNC(=O)C1(C)CCN(Cc2ccccc2-c2ccccc2)C1 (centres undefined) | 5.3 | 1.6 | · | -9.5 | -2.8 | -7.3 | · | ·
COc1cc(Nc2cc(C)n(-c3cc(OC)cc(OC)c3)c(=O)c2)cc(OC)c1 | -11.4 | -4.4 | · | · | · | · | · | ·
Cc1ccc(NC(=O)c2cc(S(=O)(=O)NCCC3=CCCCC3)ccc2F)cc1 | 22.9* | 14.1* | 4.3 | -5.1 | 30.2 | 13.4 | 34.4* | 18.1*

From PubChem
